In ChEMBL document CHEMBL4130503, “Discovery of novel diarylpyrazolylquinoline derivatives as potent anti-dengue virus agents” (Eur J Med Chem, 2017):
pIC50: −log10 of the molar value. The source made the active and inactive calls. No cut-off for these calls is given here.

Columns and labels:
[1] = system: dengue virus type 2; assay: Antiviral activity against Fluc-tagged DENV2 strain 16681 infected in human HuH7 cells assessed as inhibition of viral replication at 1 uM after 3 days by luciferase reporter gene assay relative to control; format: functional; conditions: Thailand/16681/84, Huh-7, 72 h
Summary of the method: (§1)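 Huh-7-DV-Fluc cells seeded at 2 × 10^4 per well, exposed to 1 or 10 µM for 3 days against a 0.1% DMSO control. Firefly luciferase activity (Bright-Glo) read as DENV-2 replication; percent inhibition relative to control.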

[2] = system: dengue virus type 2; assay: Antiviral activity against Fluc-tagged DENV2 strain 16681 infected in human HuH7 cells assessed as inhibition of viral replication at 10 uM after 3 days by luciferase reporter gene assay relative to control; format: functional; conditions: Thailand/16681/84, Huh-7, 72 h; summary of the method: as §1
[3] = Cytotoxicity against human HuH7 cells assessed as cell viability at 20 uM after 3 days by XTT method relative to control; format: cell-based, Huh-7; conditions: read-out: Activity
Summary of the method: (§2)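 Uninfected Huh-7 cells were seeded at 5 × 10^3 cells/well in maintenance medium. They were exposed to compound at 20 or 200 µM, diluted into medium from 10 mM DMSO stocks, with 0.1% DMSO as control. Incubation was 3 days at 37 °C in humidified 5% CO2. Viability was read by XTT, run in parallel with the antiviral assays.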

[4] = Cytotoxicity against human HuH7 cells assessed as cell viability at 200 uM after 3 days by XTT method relative to control; format: cell-based, Huh-7; conditions: read-out: Activity; summary of the method: as §2
[5] = system: dengue virus type 2; assay: Antiviral activity against Fluc-tagged DENV2 strain 16681 infected in human HuH7 cells after 3 days by luciferase reporter gene assay; format: functional, organism-based; conditions: Thailand/16681/84, Huh-7, 72 h
[6] = Cytotoxicity against human HuH7 cells assessed as growth inhibition after 3 days by XTT method; format: cell-based, Huh-7
Summary of the method: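 Uninfected Huh-7 cells were seeded at 5 × 10^3 cells/well and treated for 3 days at 37 °C in humidified 5% CO2. Viability was read by XTT against a 0.1% DMSO control. CC50 was taken as the concentration giving 50% growth inhibition.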

[7] = Selectivity index, ratio of CC50 for human HuH7 cells to IC50 for Fluc-tagged DENV2 strain 16681 infected in human HuH7 cells; format: toxicity, cell-based; conditions: read-out: Ratio CC50/IC50
Summary of the method: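 SI is calculated as CC50/IC50. CC50 is 50% growth inhibition of uninfected Huh-7 cells by XTT after 3 days. IC50 is 50% inhibition of DENV-2 replication in Huh-7-DV-Fluc replicon cells (2 × 10^4 cells/well), measured by firefly luciferase after 3 days of treatment with a 0.1% DMSO control.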

[8] = system: dengue virus type 2; assay: Potency index, ratio of ribavirin IC50 to compound IC50 for antiviral activity against Fluc-tagged DENV2 strain 16681 infected in human HuH7 cells; format: functional, Thailand/16681/84
[9] = system: dengue virus type 2; assay: Antiviral activity against Fluc-tagged DENV2 strain 16681 infected in human HuH7 cells assessed as reduction in viral replication by measuring NS2B protein expression at 0.5 to 5 uM after 3 days by immunoblot analysis; format: functional, organism-based; conditions: Thailand/16681/84
Summary of the method: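 DENV-2 (16681) replicating Huh-7 cells treated with 0.5, 1, 2.5 and 5 µM for 3 days; 0.1% DMSO mock. Whole-cell lysates immunoblotted overnight with rabbit polyclonal anti-NS2B (1:3000); GAPDH (1:10000) as loading control.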

[10] = system: dengue virus type 2; assay: Antiviral activity against Fluc-tagged DENV2 strain 16681 infected in human HuH7 cells assessed as reduction in viral replication by measuring NS5 gene expression at 0.5 to 5 uM after 3 days by RT-qPCR assay; format: functional, organism-based; conditions: Thailand/16681/84
Summary of the method: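 DENV-2 (16681) replicating Huh-7 cells exposed to 0.5, 1, 2.5 and 5 µM for 3 days; 0.1% DMSO mock. Total RNA analysed by RT-qPCR with NS5-targeted primers, normalised to cellular GAPDH mRNA; means ± SD of triplicate experiments.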

[11] = system: dengue virus type 1; assay: Antiviral activity against Fluc-tagged DENV1 infected in human HuH7 cells after 3 days by luciferase reporter gene assay; format: functional, organism-based; conditions: Huh-7, 72 h
[12] = system: dengue virus type 3; assay: Antiviral activity against Fluc-tagged DENV3 infected in human HuH7 cells after 3 days by luciferase reporter gene assay; format: functional, organism-based; conditions: Huh-7, 72 h
[13] = system: dengue virus type 4; assay: Antiviral activity against Fluc-tagged DENV4 infected in human HuH7 cells after 3 days by luciferase reporter gene assay; format: functional, organism-based; conditions: Huh-7, 72 h
[14] = system: dengue virus type 2; assay: Antiviral activity against DENV2 strain 16681 infected in ICR suckling mouse assessed as protection against mouse death at 1 to 5 mg/kg, ip treated on day 1,3 and 5 post infection measured daily for 6 days; format: functional, organism-based; conditions: Thailand/16681/84
Summary of the method: (§3)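 Six-day-old ICR suckling mice, n = 5/group, given 2.5 × 10^5 pfu DENV-2 intracerebrally, then 1, 5, 10 or 20 mg/kg intraperitoneally at 1, 3 and 5 dpi. Controls were DENV plus ip saline, and 60 °C heat-inactivated DENV (mock). Survival, clinical score (paralysis, anorexia, asthenia) and body weight were recorded daily for 6 days.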

[15] = system: dengue virus type 2; assay: Antiviral activity against DENV2 strain 16681 infected in ICR suckling mouse assessed as protection against paralysis at 1 to 5 mg/kg, ip treated on day 1,3 and 5 post infection measured daily for 6 days; format: functional, organism-based; conditions: Thailand/16681/84; summary of the method: as §3
[16] = system: dengue virus type 2; assay: Antiviral activity against DENV2 strain 16681 infected in ICR suckling mouse assessed as protection against anorexia at 1 to 5 mg/kg, ip treated on day 1,3 and 5 post infection measured daily for 6 days; format: functional, organism-based; conditions: Thailand/16681/84; summary of the method: as §3
[17] = system: dengue virus type 2; assay: Antiviral activity against DENV2 strain 16681 infected in ICR suckling mouse assessed as protection against asthenia at 1 to 5 mg/kg, ip treated on day 1,3 and 5 post infection measured daily for 6 days; format: functional, organism-based; conditions: Thailand/16681/84; summary of the method: as §3

SMILES	inhibition at 1 µM [1] [%]	inhibition at 10 µM [2] [%]	viability at 72 h, 20 µM [3] [%]	viability at 72 h, 200 µM [4] [%]	other results
COc1ccc(-c2cc(-c3ccc4cc(F)ccc4n3)n(-c3ccc(F)cc3)n2)cc1	41.4	55.3	98.8	95.4	pIC50 [5]: 5.87; CC50 at 72 h [6]: > 200000 nM; selectivity ratio [7]: > 147; Ratio IC50 [8]: 10
COc1ccc(-c2cc(-c3ccc4cc(F)ccc4n3)n(-c3ccc(S(N)(=O)=O)cc3)n2)cc1	59	85.3	83.7	89.5	pIC50 [5]: 6.09; CC50 at 72 h [6]: > 200000 nM; selectivity ratio [7]: > 247; Ratio IC50 [8]: 10; Activity [9]: Active; Activity [10]: Active; pIC50 [11]: 5.92; pIC50 [12]: 6.14; pIC50 [13]: 5.81; Activity [14]: Active; Activity [15]: Active; Activity [16]: Active; Activity [17]: Active
Fc1ccc2nc(-c3cc(-c4ccccc4)nn3-c3ccccc3)ccc2c1	3.02	5.13	126	98.3	
COc1ccc(-c2cc(-c3ccc4cc(F)ccc4n3)nn2-c2ccccc2)cc1	4.14	7.15	95.6	93.7	
Fc1ccc(-n2nc(-c3ccccc3)cc2-c2ccc3cc(F)ccc3n2)cc1	4.36	8.31	97.8	91.6	
NC(=O)c1ncn([C@@H]2O[C@H](CO)[C@@H](O)[C@H]2O)n1 [RIBAVIRIN]	10.1	32.5		26.8	selectivity ratio [7]: 4.47
COc1ccc(-c2cc(-c3ccc4cc(F)ccc4n3)n(-c3ccccc3)n2)cc1	5.31	8.09	104	98.9	
NS(=O)(=O)c1ccc(-n2nc(-c3ccc(F)cc3)cc2-c2ccc3cc(F)ccc3n2)cc1	5.71	12.8	91.1	43	
NS(=O)(=O)c1ccc(-n2nc(-c3ccccc3)cc2-c2ccc3cc(F)ccc3n2)cc1	4.52	11.8	89.2	83.6	
Fc1ccc(-c2cc(-c3ccc4cc(F)ccc4n3)nn2-c2ccccc2)cc1	3.58	6.14	88.3	89.7	
Fc1ccc(-c2cc(-c3ccc4cc(F)ccc4n3)n(-c3ccc(F)cc3)n2)cc1	8.91	22.4	95.3	86.5	
COc1ccc(-n2nc(-c3ccc(F)cc3)cc2-c2ccc3cc(F)ccc3n2)cc1	6.12	15.8	89.1	52.5	
Fc1ccc(-c2cc(-c3ccc4cc(F)ccc4n3)n(-c3ccccc3)n2)cc1	11.2	25.4	88.1	87.5	
Fc1ccc2nc(-c3cc(-c4ccccc4)n(-c4ccccc4)n3)ccc2c1	5.21	15.3	124	115	
COc1ccc(-n2nc(-c3ccccc3)cc2-c2ccc3cc(F)ccc3n2)cc1	7.81	20.7	116	97.3	
COc1ccc(-c2cc(-c3ccc4cc(F)ccc4n3)n(-c3ccc(OC)cc3)n2)cc1	46.9	65.7	95.8	98.4	pIC50 [5]: 5.96; CC50 at 72 h [6]: > 200000 nM; selectivity ratio [7]: > 183; Ratio IC50 [8]: 10
